{"data": "Published values collected from several papers", "PFF0160c": "Dihydroorotate dehydrogenase (quinone), mitochondrial (PFF0160c, Plasmodium falciparum, UniProt Q08210)", "BMX": "Cytoplasmic tyrosine-protein kinase BMX (BMX, Homo sapiens, UniProt P51813)", "PPO3": "PPO3 (Agaricus bisporus, UniProt C7FF04)", "AURKB": "Aurora kinase B (AURKB, Homo sapiens, UniProt Q96GD4)", "ARAF": "Serine/threonine-protein kinase A-Raf (ARAF, Homo sapiens, UniProt P10398)", "KDM1A": "Lysine-specific histone demethylase 1A (KDM1A, Homo sapiens, UniProt O60341)", "PDE5A": "cGMP-specific 3',5'-cyclic phosphodiesterase (PDE5A, Homo sapiens, UniProt O76074)", "MEP1A": "Meprin A subunit alpha (MEP1A, Homo sapiens, UniProt Q16819)", "HDAC2": "Histone deacetylase 2 (HDAC2, Homo sapiens, UniProt Q92769)", "PDE4A": "3',5'-cyclic-AMP phosphodiesterase 4A (PDE4A, Homo sapiens, UniProt P27815)", "note": "Protocols differ between the studies behind these lines."}
{"SMILES": "CNc1cc(Nc2ccc(C(F)(F)F)cc2)n2ncnc2n1", "target": "PFF0160c", "effect on": "enzyme activity", "action": "inhibitor", "IC50 [nM]": 7400}
{"SMILES": "Cc1ccc(NC(=O)c2ccc(C)c(C(F)(F)F)c2)cc1C#Cc1nn(C2CCC(O)CC2)c2ncnc(N)c12 (stereo not shown)", "target": "BMX", "effect on": "enzyme activity", "action": "inhibitor", "technique": "radiometric", "IC50 [nM]": 21}
{"SMILES": "Cc1cc(Nc2ccc(S(F)(F)(F)(F)F)cc2)n2nc(CC(C)C)nc2n1", "target": "PFF0160c", "effect on": "enzyme activity", "action": "inhibitor", "IC50 [nM]": "> 10000"}
{"SMILES": "Nc1nc(N)c(N=Nc2ccc([N+](=O)[O-])cc2)c(Cl)n1", "target": "PPO3", "effect on": "enzyme activity", "action": "inhibitor", "technique": "absorbance", "IC50 [nM]": 37200}
{"SMILES": "COc1ccc2c(Oc3ccc4c(C(=O)Nc5ccccc5N)cccc4c3)ccnc2c1", "target": "AURKB", "effect on": "enzyme activity", "action": "inhibitor", "IC50 [nM]": 9}
{"SMILES": "CCCCc1ccc(-c2ccc(-c3cc(C(=O)O)c4cc(Cl)cc(Cl)c4n3)o2)cc1", "target": "Eukaryotic initiation factor 4A-I (EIF4A1, Homo sapiens, UniProt P60842)", "effect on": "ATPase activity", "action": "inhibitor", "technique": "absorbance", "IC50 [nM]": 52100}
{"SMILES": "Cc1ccc(C(C)C)cc1NC(=O)COC(=O)/C=C/c1ccccc1", "target": "PPO3", "effect on": "enzyme activity", "action": "inhibitor", "IC50 [nM]": 780}
{"SMILES": "Cc1cc(Nc2cccc(Cl)c2)n2nc(CN)nc2n1", "target": "PFF0160c", "effect on": "enzyme activity", "action": "inhibitor", "IC50 [nM]": "> 10000"}
{"SMILES": "Cc1ccc(N=Nc2c(N)nc(N)nc2Cl)cc1", "target": "PPO3", "effect on": "enzyme activity", "action": "inhibitor", "technique": "absorbance", "IC50 [nM]": 42000}
{"SMILES": "Cc1ccc(C(C)C)cc1NC(=O)COC(=O)c1ccc(O)cc1", "target": "PPO3", "effect on": "enzyme activity", "action": "inhibitor", "IC50 [nM]": 18000}
{"SMILES": "CCCS(=O)(=O)Nc1ccc(F)c(C(=O)c2c[nH]c3ncc(Cl)cc23)c1F", "target": "ARAF", "effect on": "enzyme activity", "action": "inhibitor", "notes": "lysate", "IC50 [nM]": 22}
{"SMILES": "CCCSc1nc(Sc2nnnn2C)c2nnn(CCc3c[nH]c4ccccc34)c2n1", "target": "KDM1A", "effect on": "enzyme activity", "action": "inhibitor", "technique": "fluorescence", "IC50 [nM]": 253}
{"SMILES": "Cc1cc(Nc2cc3ncccc3c(N[C@@H]3C[C@H]4CC[C@@H](C3)N4CCC#N)n2)n[nH]1", "target": "AURKB", "effect on": "target engagement in cells", "action": "inhibitor", "technique": "BRET", "IC50 [nM]": "> 10000"}
{"SMILES": "COC(=O)[C@H]1Cc2c([nH]c3ccccc23)[C@@H](c2ccc(OC)c(OC)c2)N1C(=O)CCl", "target": "PDE5A", "effect on": "enzyme activity", "action": "inhibitor", "technique": "FP", "IC50 [nM]": "> 10000"}
{"SMILES": "O=C(CCN(Cc1ccc(Cl)cc1F)Cc1ccc(Cl)c(O)c1F)NO", "target": "MEP1A", "effect on": "enzyme activity", "action": "inhibitor", "IC50 [nM]": 215}
{"SMILES": "CC(C)(C)N1C(=O)[C@@H]2Cc3c([nH]c4ccccc34)[C@@H](c3cccnc3)N2C1=O", "target": "PDE5A", "effect on": "enzyme activity", "action": "inhibitor", "technique": "FP", "IC50 [nM]": 180}
{"SMILES": "CCCON(Cc1ccc(C(=O)NO)cc1)C(=O)Nc1ccc(N(C)C)cc1", "target": "HDAC2", "effect on": "enzyme activity", "action": "inhibitor", "technique": "fluorescence", "IC50 [nM]": 1140}
{"SMILES": "CNCCc1nc2nc(C)cc(Nc3ccc(Cl)cc3)n2n1", "target": "PFF0160c", "effect on": "enzyme activity", "action": "inhibitor", "IC50 [nM]": "> 10000"}
{"SMILES": "Nc1cc(Nc2ccc(C(F)(F)F)cc2)n2ncnc2n1", "target": "PFF0160c", "effect on": "enzyme activity", "action": "inhibitor", "IC50 [nM]": 31000}
{"SMILES": "CCOCc1nc(O)c(-c2nnc(Cc3ccc(Cl)cn3)o2)c(O)c1-c1c(OC)cccc1OC", "target": "Cannabinoid receptor 1 (CNR1, Homo sapiens, UniProt P21554)", "effect on": "ligand displacement", "technique": "radioligand", "IC50 [nM]": "> 30000"}
{"SMILES": "Cc1cc(Nc2cccc(Cl)c2)n2nc(OCCN)nc2n1", "target": "PFF0160c", "effect on": "enzyme activity", "action": "inhibitor", "IC50 [nM]": "> 10000"}
{"SMILES": "COc1ccc([C@@H]2CN(C(=O)[C@@H](O)CO)C[C@@]2(C)[C@@H](C)O)cc1OC1CN(c2ccc(C)cn2)C1", "target": "PDE4A", "effect on": "enzyme activity", "action": "inhibitor", "IC50 [nM]": 0.09}
{"SMILES": "O=C1Nc2ccc(I)cc2/C1=C/c1cc(Br)c(O)c(Br)c1", "target": "ARAF", "effect on": "enzyme activity", "action": "inhibitor", "technique": "radiometric", "IC50 [nM]": 15.4}
{"SMILES": "CCC[C@H](NC(=O)C1CN(C)C1)c1ncc(-c2cc3ccccc3nc2OC)[nH]1", "target": "HDAC2", "effect on": "enzyme activity", "action": "inhibitor", "technique": "fluorescence", "IC50 [nM]": 750}
{"SMILES": "O=C1[C@H]2Cc3c([nH]c4ccccc34)[C@@H](c3cccnc3)N2C(=O)N1c1ccc(Cl)cc1", "target": "PDE5A", "effect on": "enzyme activity", "action": "inhibitor", "technique": "FP", "IC50 [nM]": 4990}
{"SMILES": "Cc1ccc(C(C)C)cc1NC(=O)COC(=O)c1cc(O)cc(O)c1", "target": "PPO3", "effect on": "enzyme activity", "action": "inhibitor", "IC50 [nM]": 20200}
{"SMILES": "CN(C)C/C=C/C(=O)Nc1cccc(C(=O)Nc2ccc(Nc3nccc(-c4cccnc4)n3)cc2)c1", "target": "Serine/threonine-protein kinase Nek3 (NEK3, Homo sapiens, UniProt P51956)", "effect on": "enzyme activity", "action": "inhibitor", "technique": "radiometric", "IC50 [nM]": 185}
{"SMILES": "Cc1[nH]ncc1C(=O)N1CCC(C)(NC(=O)c2c[nH]c(=O)c3ccccc23)C1 (stereo not shown)", "target": "Poly [ADP-ribose] polymerase 1 (PARP1, Homo sapiens, UniProt P09874)", "effect on": "enzyme activity", "action": "inhibitor", "IC50 [nM]": 794}
{"SMILES": "N#CC(C(=O)c1ccc(Cl)cc1Cl)=C1NC(=O)c2ccc(OCc3ccc4c(c3)OCO4)cc2N1", "target": "Cytoplasmic dynein 1 heavy chain 1 (DYNC1H1, Homo sapiens, UniProt Q14204)", "effect on": "ATPase activity", "action": "inhibitor", "IC50 [nM]": 130000}
{"SMILES": "C=CC(=O)Nc1cc(Nc2nccc(Nc3cc(Cl)c(F)cc3C(C)(C)O)n2)c(OC)cc1N1CC[C@@H](N(C)C)C1", "target": "BMX", "effect on": "enzyme activity", "action": "inhibitor", "notes": "with preincubation", "IC50 [nM]": 2290}
{"SMILES": "O=C(CCN(Cc1ccc2c(c1)OCO2)Cc1ccc(Cl)cc1F)NO", "target": "MEP1A", "effect on": "enzyme activity", "action": "inhibitor", "IC50 [nM]": 186}
{"SMILES": "COc1ccc(Nc2nc(N)c(C(=O)c3ccc(OC)c(OC)c3)s2)cc1", "target": "Sphingosine kinase 1 (SPHK1, Homo sapiens, UniProt Q9NYA1)", "effect on": "enzyme activity", "action": "inhibitor", "IC50 [nM]": "~3000"}
{"SMILES": "CCN1C(=O)[C@H]2Cc3c([nH]c4ccccc34)[C@@H](c3cccnc3)N2C1=O", "target": "PDE5A", "effect on": "enzyme activity", "action": "inhibitor", "technique": "FP", "IC50 [nM]": 140}
{"SMILES": "CCCSc1nc(Sc2nncs2)c2nnn(CCO)c2n1", "target": "KDM1A", "effect on": "enzyme activity", "action": "inhibitor", "technique": "fluorescence", "IC50 [nM]": 1050}
{"SMILES": "CC(C)C[C@H]1CC(=O)N[C@@H](C)C(=O)N[C@@H](CCCCCC(=O)O)C(=O)N[C@@H](Cc2c[nH]c3ccccc23)C(=O)N1", "target": "HDAC2", "effect on": "enzyme activity", "action": "inhibitor", "IC50 [nM]": 200}
{"SMILES": "Cc1cc(Nc2ccc(Cl)cc2)n2nc(CCN)nc2n1", "target": "PFF0160c", "effect on": "enzyme activity", "action": "inhibitor", "IC50 [nM]": "> 10000"}
{"SMILES": "CN1CCN(c2ccc(Nc3ncc4cc(C#N)c(=O)n(C5CCCC5)c4n3)cc2)CC1", "target": "ARAF", "effect on": "enzyme activity", "action": "inhibitor", "IC50 [nM]": 566}
{"SMILES": "Cc1cc(Nc2ccc(C(F)(F)F)cc2)n2nc(OCCN(C)C)nc2n1", "target": "PFF0160c", "effect on": "enzyme activity", "action": "inhibitor", "IC50 [nM]": "> 10000"}
{"SMILES": "COc1ccc(C2=NN(C3CCCCCC3)C(=O)[C@@H]3CC=CC[C@H]23)cc1-c1ccc(C(=O)NCC(N)=O)cc1 (relative stereo)", "target": "PDE4A", "effect on": "enzyme activity", "action": "inhibitor", "IC50 [nM]": 316}
{"SMILES": "CNCCOc1nc2nc(C)cc(Nc3ccc(Cl)cc3)n2n1", "target": "PFF0160c", "effect on": "enzyme activity", "action": "inhibitor", "IC50 [nM]": "> 10000"}
{"SMILES": "CCN1C(=O)[C@H]2Cc3c([nH]c4ccccc34)[C@@H](c3ccc(OC)c(OC)c3)N2C1=O", "target": "PDE5A", "effect on": "enzyme activity", "action": "inhibitor", "technique": "FP", "IC50 [nM]": 5110}
{"SMILES": "Cc1cc(Nc2cccc(Cl)c2)n2[nH]c(=O)nc2n1", "target": "PFF0160c", "effect on": "enzyme activity", "action": "inhibitor", "IC50 [nM]": "> 10000"}
{"SMILES": "C[C@@H]1Cc2ccccc2N1C(=O)NCCCCN(C)[C@@H]1Cc2cccc3[nH]c(=O)n(c23)C1", "target": "5-hydroxytryptamine receptor 2A (HTR2A, Homo sapiens, UniProt P28223)", "effect on": "ligand displacement", "technique": "radioligand", "IC50 [nM]": 3700}
